≈ marks a conversion by molar mass, not a printed value. Calls of active or inactive are those of the source. No cut-off for these calls is given here.
Key:
[1] = Water solubility was determined
[2] = lipophilicity parameter (Rm) was determined; conditions: RP-8 HPTLC, 60% methanol/water
[3] = Partition coefficient (logP); conditions: octanol/water
Escherichia coli [4] = experiment: In vitro inhibition of Puromycin reaction in the ribosomes from Escherichia coli; format: functional; conditions: read-out: ED50 (the source's name)
Escherichia coli [5] = experiment: In vitro inhibition of modified fragment reaction using ribosomes from Escherichia coli; format: functional; conditions: read-out: ED50 (the source's name)
Escherichia coli [6] = experiment: In vitro inhibition of polyuridylic acid dependent polyphenylalanine synthesis using ribosomes from Escherichia coli; format: functional; conditions: read-out: ED50 (the source's name)
Escherichia coli [7] = experiment: In vitro inhibition of cell growth in Escherichia coli MRE600; format: functional; conditions: read-out: ED50 (the source's name)
L1210 [8] = experiment: In vitro inhibition of cell growth in L1210 murine leukemia cells; format: functional; conditions: Mus musculus, read-out: ID50 (the source's name)
L1210 [9] = experiment: In Vivo evaluation for the acute toxicity by L1210 clonogenic assay; format: functional, Mus musculus
[10] = In Vivo evaluation for the acute toxicity in mice; conditions: mouse
Saccharomyces cerevisiae [11] = experiment: In vitro inhibition of modified fragment reaction using ribosomes from Saccharomyces cerevisiae; format: functional; conditions: read-out: ED50 (the source's name)
Saccharomyces cerevisiae [12] = experiment: In vitro inhibition of polyuridylic acid dependent polyphenylalanine synthesis using ribosomes from Saccharomyces cerevisiae; format: functional; conditions: read-out: ED50 (the source's name)
T-24 = experiment: In vitro inhibition of cell growth in T24 bladder carcinoma cell line; format: functional; conditions: Homo sapiens, read-out: ID50 (the source's name)
[13] = (§1) Kinetic constant was determined
WiDr [14] = experiment: In vitro inhibition of cell growth in Human WiDr colon carcinoma cell line; format: functional; conditions: read-out: ID50 (the source's name)
Escherichia coli [15] = experiment: In vitro inhibition of cell growth in Escherichia coli; format: functional; conditions: read-out: ED50 (the source's name)
[16] = as §1; format: ADME
Escherichia coli [17] = experiment: In vitro inhibition of modified fragment reaction using ribosomes from Escherichia coli; Inactive at 100 uM; format: functional
Outline: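 Peptidyl transferase assayed by the fragment-reaction protocol, but with intact N-acetyl-Phe-tRNA as substrate in place of its terminal pentanucleotide; ribosomes from the organism named in the line; 50% inhibitory value derived.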

Saccharomyces cerevisiae [18] = experiment: In vitro inhibition of polyuridylic acid dependent polyphenylalanine synthesis using ribosomes from Saccharomyces cerevisiae; Inactive at 100 uM; format: functional
WiDr [19] = experiment: In vitro inhibition of cell growth in Human WiDr colon carcinoma cell line; NT means not tested; format: functional; conditions: read-out: ID50 (the source's name)
Outline: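 Human tumor cell line cytotoxicity measured by the automated PIT method (propidium iodide, ink, Triton X-100); ID50 calculated.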

[20] = lipophilicity parameter(Rm) was determined; format: physicochemical; conditions: RP-8 HPTLC, 60% methanol/water
Outline: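 Rf measured by reversed-phase RP-8 HPTLC, eluent 60% methanol/water; Rm computed as log(1/Rf − 1).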

| SMILES | solubility [1] | Rm [2] | logP [3] | EC50 (Escherichia coli [4]) | EC50 (Escherichia coli [5]) | EC50 (Escherichia coli [6]) | EC50 (Escherichia coli [7]) | IC50 (L1210 [8]) | T/C (L1210 [9]) | LD50 [10] | EC50 (Saccharomyces cerevisiae [11]) | EC50 (Saccharomyces cerevisiae [12]) | IC50 (T-24) | log k0 [13] | IC50 (WiDr [14]) | EC50 (Escherichia coli [15]) | further results |
| --- | --- | --- | --- | --- | --- | --- | --- | --- | --- | --- | --- | --- | --- | --- | --- | --- | --- |
| CCCCSC[S+]([O-])C[C@H](C)NC(=O)/C=C/c1c(C)nc(O)nc1O (stereo not given in full) | 940 µg/mL (≈ 2430 µM) | 0.218 | 0.819 | 0.05 µM | 12.1 µM | 3 µM | 2.5 µM | 0.05 µM | 164% | 16.5 mg/kg | 15 µM | 1.9 µM | 0.09 µM | 1.29 | 0.16 µM |  |  |
| CCC[S+]([O-])C[C@H](C)NC(=O)/C=C/c1c(C)nc(O)nc1O (stereo not given in full) |  |  |  | 0.38 µM |  | 80 µM | 9.5 µM | 0.45 µM |  |  |  | 200 µM |  |  |  |  |  |
| CCCCCCCCCC[S+]([O-])C[C@H](CO)NC(=O)/C=C/c1c(C)nc(O)nc1O (stereo not given in full) |  |  |  | 0.08 µM | 5000 µM | 1.8 µM |  | 0.14 µM |  |  | 700 µM | 0.2 µM |  |  |  | 3 µM |  |
| CCCCCCCCSC[S+]([O-])C[C@H](CO)NC(=O)/C=C/c1c(C)nc(O)nc1O (stereo not given in full) | 13 µg/mL (≈ 28.3 µM) | 0.895 | > 2.42 | 0.25 µM | 60 µM | 1.6 µM |  | 0.1 µM | 151% | 29.5 mg/kg | 300 µM | 1.3 µM | 0.06 µM |  | 0.22 µM | 4.4 µM | Log Ko [16]: 3.333 |
| CCCCCCC[S+]([O-])C[C@H](CO)NC(=O)/C=C/c1c(C)nc(O)nc1O (stereo not given in full) | 220 µg/mL (≈ 551 µM) | 0.56 | 1.02 | 0.04 µM | 9 µM | 0.48 µM |  | 0.15 µM | 330% | 6.1 mg/kg | 5.8 µM | 0.1 µM | 0.16 µM |  | 0.28 µM | 1.4 µM | Log Ko [16]: 1.771 |
| CCCCCC[S+]([O-])C[C@H](CO)NC(=O)/C=C/c1c(C)nc(O)nc1O (stereo not given in full) | 890 µg/mL (≈ 2310 µM) | 0.235 | 0.41 | 0.18 µM | 7.5 µM | 0.75 µM |  | 0.14 µM | 135% | 1.6 mg/kg | 5 µM | 0.14 µM | 0.35 µM |  | 0.39 µM | 3 µM | Log Ko [16]: 1.111 |
| Cc1nc(O)nc(O)c1/C=C/C(=O)N[C@@H](C)C[S+]([O-])CCl (stereo not given in full) |  |  |  |  |  | 86 µM |  | 0.15 µM |  |  |  |  |  |  |  | 7.5 µM | ED50 (Escherichia coli [17]): inactive; ED50 (Saccharomyces cerevisiae [18]): inactive |
| CSC[S+]([O-])C[C@H](C)NC(=O)/C=C/c1c(C)nc(O)nc1O (stereo not given in full) | 18000 µg/mL (≈ 52100 µM) | -0.404 | -0.699 | 0.25 µM | 18 µM | 14.6 µM | 5.6 µM | 0.07 µM | 216% | 2.33 mg/kg | 39 µM | 50 µM | 0.44 µM | -0.209 |  |  | IC50 (WiDr [19]): 0.58 µM |
| Cc1nc(O)nc(O)c1/C=C/C(=O)N[C@@H](CO)C[S+]([O-])CSC(C)(C)C (stereo not given in full) |  |  |  | 0.31 µM | 27.5 µM | 31 µM |  |  |  |  | 100 µM | 900 µM |  |  |  |  |  |
| Cc1nc(O)nc(O)c1/C=C/C(=O)N[C@@H](CO)C[S@@+]([O-])CCl |  |  |  |  |  |  |  |  |  |  |  |  |  |  |  | 20 µM |  |
| CCCCCCCCSC[S+]([O-])C[C@H](C)NC(=O)/C=C/c1c(C)nc(O)nc1O (stereo not given in full) | 15 µg/mL (≈ 33.8 µM) | 1.151 | > 2.42 | 0.46 µM | 46 µM | 8.5 µM |  | 0.03 µM |  |  | 60 µM | 1.4 µM | 0.14 µM |  | 0.28 µM | 15 µM | Log Ko [16]: 3.533 |
| CC(=O)NCCSC[S+]([O-])C[C@H](CO)NC(=O)/C=C/c1c(C)nc(O)nc1O (stereo not given in full) |  |  |  | 1 µM | 60 µM | 34 µM | 100 µM | 1.9 µM |  |  | 56 µM | 32 µM |  |  |  |  |  |
| CCCCCSC[S+]([O-])C[C@H](CO)NC(=O)/C=C/c1c(C)nc(O)nc1O (stereo not given in full) | 280 µg/mL (≈ 671 µM) | 0.16 | 0.6 | 0.03 µM | 2.6 µM | 1 µM | 1 µM | 0.06 µM | 386% | 4.7 mg/kg | 2.7 µM | 0.17 µM | 0.28 µM | 1.168 | 0.4 µM |  |  |
| CSC[S+]([O-])C[C@H](CO)NC(=O)/C=C/c1c(C)[nH]c(=O)[nH]c1=O (stereo not given in full) | 3800 µg/mL (≈ 10500 µM) |  | -1.71 | 0.1 µM | 3.2 µM | 8.5 µM | 11 µM | 0.48 µM | 117% | 0.26 mg/kg | 2.8 µM | 5.2 µM | 0.91 µM | -0.676 | 0.92 µM |  | Rm [20]: -0.638 |
| CCCCSC[S+]([O-])C[C@H](CO)NC(=O)/C=C/c1c(C)nc(O)nc1O (stereo not given in full) | 570 µg/mL (≈ 1410 µM) | -0.028 | 0.143 | 0.06 µM | 5.1 µM | 1.8 µM | 3 µM | 0.1 µM | 156% | 2.33 mg/kg | 4.8 µM | 1 µM | 0.23 µM | 0.777 | 0.31 µM |  |  |
| CCC[S+]([O-])C[C@H](CO)NC(=O)/C=C/c1c(C)nc(O)nc1O (stereo not given in full) |  |  |  | 0.23 µM | 4.5 µM | 140 µM | 36 µM | 0.75 µM |  |  | 6.2 µM | 42 µM |  |  |  |  |  |
| CCCSC[S+]([O-])C[C@H](CO)NC(=O)/C=C/c1c(C)nc(O)nc1O (stereo not given in full) | 1500 µg/mL (≈ 3850 µM) |  | -0.665 | 0.08 µM | 5.5 µM | 3 µM | 5 µM | 0.14 µM |  |  | 7.5 µM | 7 µM | 0.65 µM | 0.117 | 0.89 µM |  | Rm [20]: -0.261 |
| Cc1nc(O)nc(O)c1/C=C/C(=O)N[C@@H](CO)C[S+]([O-])CSC1CCCCC1 (stereo not given in full) |  |  |  | 0.04 µM | 5.2 µM | 6.6 µM | 7.5 µM | 0.6 µM |  |  | 12 µM | 5.1 µM |  |  |  |  |  |

— ChEMBL document CHEMBL1124574, “Lipophilic analogues of sparsomycin as strong inhibitors of protein synthesis and tumor growth: a structure-activity relationship study” (J Med Chem, 1989)
